Results on one compound are retold here after ChEMBL document CHEMBL4376814, “Novel cyclin-dependent kinase 9 (CDK9) inhibitor with suppression of cancer stemness activity against non-small-cell lung cancer” (Eur J Med Chem, 2019).

Calls of active or inactive are those of the source. The rule behind the calls is not given here.

The target in data set [1] is Calcium/calmodulin-dependent protein kinase type IV (Homo sapiens) (UniProt Q16566). Description: Inhibition of recombinant full-length human CaMK4 at 1 uM using calmodulin as substrate measured after 40 mins in presence of [gamma33P]ATP by scintillation counting method relative to control.
Chain of Calcium/calmodulin-dependent protein kinase type IV (Homo sapiens) (Q16566 whole entry): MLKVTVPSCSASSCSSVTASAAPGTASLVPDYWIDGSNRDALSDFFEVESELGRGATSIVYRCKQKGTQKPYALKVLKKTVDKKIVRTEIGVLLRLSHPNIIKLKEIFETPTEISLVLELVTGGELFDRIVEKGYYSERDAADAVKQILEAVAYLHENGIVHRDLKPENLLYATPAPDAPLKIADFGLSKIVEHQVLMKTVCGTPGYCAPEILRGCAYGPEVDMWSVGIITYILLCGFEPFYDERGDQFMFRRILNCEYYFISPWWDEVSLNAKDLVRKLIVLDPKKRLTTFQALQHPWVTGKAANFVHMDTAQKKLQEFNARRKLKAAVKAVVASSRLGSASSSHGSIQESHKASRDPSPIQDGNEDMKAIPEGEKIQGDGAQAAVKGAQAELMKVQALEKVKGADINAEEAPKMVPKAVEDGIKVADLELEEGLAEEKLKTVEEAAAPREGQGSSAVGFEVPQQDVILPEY
The subject of data set [2] is A549. Description: Downregulation of cyclin T1 expression in human A549 cells at 0.25 to 1 uM after 24 hrs by Western blot analysis. The format is functional, cell-based. In short, it runs like this:
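A549 and H1299 cells treated for 24 h with serial dilutions alongside a DMSO control. Protein extracts resolved and immunoblotted.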
On the technique in general: Immunoblotting shows a protein as a band on a membrane.

The subject of data set [3] is NCI-H1299. The experiment in a line: Induction of cell cycle arrest in human H1299 cells assessed as reduction in accumulation of cells at S phase at 1 uM after 24 hrs by propidium iodide/RNase staining based flow cytometric analysis (reference value: 24.5%). The format is functional. Details: scale not given: the % may be the effect or the level left. In short, it runs like this: (§1)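 A549 and H1299 plated at 5×10^5 cells/mL in 6-well plates, treated after adherence for 24 h. Washed with PBS, fixed overnight in ice-cold 75% ethanol, stained with propidium iodide plus RNase A for 30 min at 37 °C, analysed by flow cytometry for phase distribution. Means ± SD, three independent experiments.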
For orientation: Flow cytometry measures light scatter and fluorescence of single cells or particles in a stream.

Data set [4] has as its system A549. Description: Induction of apoptosis in human A549 cells assessed as viable cells at 0.25 uM after 48 hrs by AnnexinV-FITC/PI staining-based flow cytometric analysis (reference value: 88.8%). Conditions: A549, 48 h, read-out: Activity. The format is functional.
The target of data set [5] is Inhibitor of nuclear factor kappa-B kinase subunit beta (Homo sapiens) (UniProt O14920). Description: Inhibition of recombinant full-length human IKKbeta at 1 uM using peptide substrate measured after 40 mins in presence of [gamma33P]ATP by scintillation counting method relative to control.
Chain of Inhibitor of nuclear factor kappa-B kinase subunit beta (Homo sapiens) (O14920 whole entry): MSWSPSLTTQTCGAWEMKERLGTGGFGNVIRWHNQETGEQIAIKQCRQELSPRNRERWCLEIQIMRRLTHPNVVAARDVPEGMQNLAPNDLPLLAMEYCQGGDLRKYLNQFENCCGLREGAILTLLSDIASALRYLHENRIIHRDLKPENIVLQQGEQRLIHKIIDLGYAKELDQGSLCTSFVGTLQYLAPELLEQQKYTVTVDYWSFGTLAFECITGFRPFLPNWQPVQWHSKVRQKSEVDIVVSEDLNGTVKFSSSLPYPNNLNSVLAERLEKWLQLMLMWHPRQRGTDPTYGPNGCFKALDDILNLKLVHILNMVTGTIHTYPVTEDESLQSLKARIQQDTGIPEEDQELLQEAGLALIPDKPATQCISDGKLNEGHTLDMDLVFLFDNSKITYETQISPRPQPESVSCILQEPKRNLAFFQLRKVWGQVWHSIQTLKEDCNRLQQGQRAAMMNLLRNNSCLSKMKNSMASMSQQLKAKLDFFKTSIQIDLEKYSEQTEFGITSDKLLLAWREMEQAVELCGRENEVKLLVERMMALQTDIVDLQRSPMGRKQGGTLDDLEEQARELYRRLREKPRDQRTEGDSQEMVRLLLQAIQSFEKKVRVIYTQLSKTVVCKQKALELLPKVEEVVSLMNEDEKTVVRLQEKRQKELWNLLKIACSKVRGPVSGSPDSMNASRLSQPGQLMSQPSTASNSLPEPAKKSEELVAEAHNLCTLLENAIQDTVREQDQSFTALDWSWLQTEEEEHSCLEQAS
In data set [6] the test system is NCI-H1299. The experiment in a line: Induction of apoptosis in human H1299 cells assessed as necrotic cells at 0.25 uM after 48 hrs by AnnexinV-FITC/PI staining-based flow cytometric analysis (reference value: 0.9%). It counts as functional.
For data set [7], the target named is Serine/threonine-protein kinase SIK1 (Homo sapiens) (UniProt P57059). The experiment in a line: Inhibition of human SIK (1 to 281 residues) at 1 uM using AMARAASAAALARRR as substrate measured after 40 mins in presence of [gamma33P]ATP by scintillation counting method relative to control. In short, it runs like this: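 Percent inhibition of kinase activity at a single compound concentration, measured by the outsourced Eurofins KinaseProfiler panel. Values are the mean of two independent experiments.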
Chain of Serine/threonine-protein kinase SIK1 (Homo sapiens) (P57059 whole entry, the tested form may be a part): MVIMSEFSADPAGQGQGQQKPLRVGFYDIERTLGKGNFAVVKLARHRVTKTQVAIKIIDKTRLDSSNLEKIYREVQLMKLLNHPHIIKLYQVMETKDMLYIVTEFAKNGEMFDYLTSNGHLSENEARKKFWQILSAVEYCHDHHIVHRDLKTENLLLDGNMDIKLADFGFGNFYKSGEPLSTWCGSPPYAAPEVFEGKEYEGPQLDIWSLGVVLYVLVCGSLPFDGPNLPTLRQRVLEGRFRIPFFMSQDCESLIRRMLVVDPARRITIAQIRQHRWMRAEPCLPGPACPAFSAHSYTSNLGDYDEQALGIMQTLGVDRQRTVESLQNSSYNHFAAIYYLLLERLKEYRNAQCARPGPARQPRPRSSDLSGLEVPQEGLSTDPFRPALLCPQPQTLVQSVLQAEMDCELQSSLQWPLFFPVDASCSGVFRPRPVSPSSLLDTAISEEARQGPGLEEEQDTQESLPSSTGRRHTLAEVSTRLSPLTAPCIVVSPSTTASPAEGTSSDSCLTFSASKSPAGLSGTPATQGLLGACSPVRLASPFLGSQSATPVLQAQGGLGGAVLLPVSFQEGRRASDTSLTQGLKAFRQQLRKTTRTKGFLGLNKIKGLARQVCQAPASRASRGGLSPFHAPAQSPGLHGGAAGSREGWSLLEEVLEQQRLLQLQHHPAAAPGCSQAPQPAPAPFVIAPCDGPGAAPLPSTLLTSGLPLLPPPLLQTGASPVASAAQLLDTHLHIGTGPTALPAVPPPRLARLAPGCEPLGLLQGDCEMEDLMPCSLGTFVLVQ

In data set [8] the target is Tyrosine-protein kinase HCK (Homo sapiens) (UniProt P08631). The experiment in a line: Inhibition of recombinant human activated HCK (230 to 497 residues) at 1 uM using GGMEDIYFEFMGGKKK as substrate measured after 40 mins in presence of [gamma33P]ATP by scintillation counting method relative to control.
Chain of Tyrosine-protein kinase HCK (Homo sapiens) (P08631 2-526 limits assumed): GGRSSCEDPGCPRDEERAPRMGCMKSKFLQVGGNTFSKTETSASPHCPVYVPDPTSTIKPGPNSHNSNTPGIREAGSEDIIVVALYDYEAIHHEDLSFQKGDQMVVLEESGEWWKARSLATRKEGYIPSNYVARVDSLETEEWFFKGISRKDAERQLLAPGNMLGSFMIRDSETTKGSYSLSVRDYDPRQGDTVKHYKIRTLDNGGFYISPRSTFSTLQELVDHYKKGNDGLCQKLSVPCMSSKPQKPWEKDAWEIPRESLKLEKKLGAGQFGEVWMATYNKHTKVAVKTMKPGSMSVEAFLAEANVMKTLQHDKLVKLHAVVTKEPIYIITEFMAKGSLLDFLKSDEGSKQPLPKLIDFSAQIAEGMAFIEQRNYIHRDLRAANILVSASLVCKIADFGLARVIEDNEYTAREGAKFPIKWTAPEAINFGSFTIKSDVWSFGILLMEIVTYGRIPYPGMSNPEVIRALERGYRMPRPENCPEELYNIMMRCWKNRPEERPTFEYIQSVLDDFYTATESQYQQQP
For data set [9], the target named is High affinity nerve growth factor receptor (Homo sapiens) (UniProt P04629). The experiment in a line: Inhibition of recombinant human TRKA (440 to end residues) at 1 uM using KKKSPGEYVNIEFG as substrate measured after 40 mins in presence of [gamma33P]ATP by scintillation counting method relative to control.
The target of data set [10] is Mitogen-activated protein kinase kinase kinase kinase 3 (Homo sapiens) (UniProt Q8IVH8). Description: Inhibition of recombinant human MAP4K3 (1 to 291 residues) at 1 uM using RLGRDKYKTLRQIRQ as substrate measured after 40 mins in presence of [gamma33P]ATP by scintillation counting method relative to control.
Chain of Mitogen-activated protein kinase kinase kinase kinase 3 (Homo sapiens) (Q8IVH8 whole entry, the tested form may be a part): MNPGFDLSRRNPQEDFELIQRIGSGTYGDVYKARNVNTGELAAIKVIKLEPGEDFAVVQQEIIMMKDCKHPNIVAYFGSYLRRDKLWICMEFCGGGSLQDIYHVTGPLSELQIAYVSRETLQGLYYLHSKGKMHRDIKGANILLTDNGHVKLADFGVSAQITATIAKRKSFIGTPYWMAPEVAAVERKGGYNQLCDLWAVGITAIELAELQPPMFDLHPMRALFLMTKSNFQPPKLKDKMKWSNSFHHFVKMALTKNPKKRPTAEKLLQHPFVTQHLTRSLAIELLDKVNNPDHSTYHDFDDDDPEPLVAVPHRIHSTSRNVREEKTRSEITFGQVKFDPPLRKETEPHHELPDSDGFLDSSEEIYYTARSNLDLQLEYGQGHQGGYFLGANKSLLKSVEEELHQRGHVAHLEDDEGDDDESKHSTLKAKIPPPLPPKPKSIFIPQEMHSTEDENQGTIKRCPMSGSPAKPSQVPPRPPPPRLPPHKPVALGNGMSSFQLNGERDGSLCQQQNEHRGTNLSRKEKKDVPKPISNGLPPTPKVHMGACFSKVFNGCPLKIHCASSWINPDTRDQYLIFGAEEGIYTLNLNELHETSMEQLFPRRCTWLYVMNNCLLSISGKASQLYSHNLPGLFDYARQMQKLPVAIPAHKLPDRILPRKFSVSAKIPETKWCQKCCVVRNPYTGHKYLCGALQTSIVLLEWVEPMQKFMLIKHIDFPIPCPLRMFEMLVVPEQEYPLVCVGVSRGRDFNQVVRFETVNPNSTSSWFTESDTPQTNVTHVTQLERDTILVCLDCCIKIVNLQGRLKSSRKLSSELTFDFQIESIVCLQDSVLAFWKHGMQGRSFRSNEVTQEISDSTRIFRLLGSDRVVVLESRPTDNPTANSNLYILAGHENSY
In data set [11] the target is Dual specificity tyrosine-phosphorylation-regulated kinase 1A (Homo sapiens) (UniProt Q13627). The experiment in a line: Inhibition of recombinant full-length human DYRK1A at 1 uM using RRRFRPASPLRGPPK as substrate measured after 40 mins in presence of [gamma33P]ATP by scintillation counting method relative to control.
The test system of data set [12] is NCI-H1299. The experiment in a line: Induction of cell cycle arrest in human H1299 cells assessed as accumulation of cells at G0/G1 phase at 1 uM after 24 hrs by propidium iodide/RNase staining based flow cytometric analysis. The format is functional. In short, it runs like this:
as §1

The target of data set [13] is Mitogen-activated protein kinase 13 (Homo sapiens) (UniProt O15264). The experiment in a line: Inhibition of recombinant full-length human SAPK4 at 1 uM using myelin basic protein as substrate measured after 40 mins in presence of [gamma33P]ATP by scintillation counting method relative to control.
Chain of Mitogen-activated protein kinase 13 (Homo sapiens) (O15264 whole entry): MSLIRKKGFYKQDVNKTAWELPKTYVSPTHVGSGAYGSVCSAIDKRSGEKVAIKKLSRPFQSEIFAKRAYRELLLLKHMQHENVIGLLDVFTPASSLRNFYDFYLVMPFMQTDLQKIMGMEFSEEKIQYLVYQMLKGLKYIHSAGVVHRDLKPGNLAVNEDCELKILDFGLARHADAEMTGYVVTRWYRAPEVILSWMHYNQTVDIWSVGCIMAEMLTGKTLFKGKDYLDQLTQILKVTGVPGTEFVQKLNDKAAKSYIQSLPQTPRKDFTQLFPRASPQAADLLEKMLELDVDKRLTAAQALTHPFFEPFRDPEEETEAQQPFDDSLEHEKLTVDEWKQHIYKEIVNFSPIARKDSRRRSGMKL
Data set [14] deals with Platelet-derived growth factor receptor alpha (Homo sapiens), P16234 [D842V]. The experiment in a line: Inhibition of recombinant human PDGFRalpha (550 to end residues) D842V mutant at 1 uM using GGMEDIYFEFMGGKKK as substrate measured after 40 mins in presence of [gamma33P]ATP by scintillation counting method relative to control.
Data set [15] concerns the target Phosphatidylinositol 5-phosphate 4-kinase type-2 alpha (Homo sapiens) (UniProt P48426). Description: Inhibition of recombinant full-length human PIP4K2alpha at 1 uM using phosphatidylinositol 5-phosphate as substrate measured after 40 mins by HTRF assay relative to control. (TR-FRET usually uses a lanthanide donor and a delayed reading to cut background.)
For data set [16], the target named is Mitogen-activated protein kinase kinase kinase kinase 4 (Homo sapiens) (UniProt O95819). Description: Inhibition of recombinant human MAP4K4 (1 to 328 residues) at 1 uM using RLGRDKYKTLRQIRQ as substrate measured after 40 mins in presence of [gamma33P]ATP by scintillation counting method relative to control.
In data set [17] the target is Activated CDC42 kinase 1 (Homo sapiens) (UniProt Q07912). Description: Inhibition of recombinant human ACK1 (1 to 389 residues) at 1 uM using EFPIYDFLPAKKK as substrate measured after 40 mins in presence of [gamma33P]ATP by scintillation counting method relative to control.
In data set [18] the target is Serine/threonine-protein kinase 4 (Homo sapiens) (UniProt Q13043). The experiment in a line: Inhibition of recombinant full-length human MST1 at 1 uM using KKSRGDYMTMQIG as substrate measured after 40 mins in presence of [gamma33P]ATP by scintillation counting method relative to control.
Chain of Serine/threonine-protein kinase 4 (Homo sapiens) (Q13043 whole entry): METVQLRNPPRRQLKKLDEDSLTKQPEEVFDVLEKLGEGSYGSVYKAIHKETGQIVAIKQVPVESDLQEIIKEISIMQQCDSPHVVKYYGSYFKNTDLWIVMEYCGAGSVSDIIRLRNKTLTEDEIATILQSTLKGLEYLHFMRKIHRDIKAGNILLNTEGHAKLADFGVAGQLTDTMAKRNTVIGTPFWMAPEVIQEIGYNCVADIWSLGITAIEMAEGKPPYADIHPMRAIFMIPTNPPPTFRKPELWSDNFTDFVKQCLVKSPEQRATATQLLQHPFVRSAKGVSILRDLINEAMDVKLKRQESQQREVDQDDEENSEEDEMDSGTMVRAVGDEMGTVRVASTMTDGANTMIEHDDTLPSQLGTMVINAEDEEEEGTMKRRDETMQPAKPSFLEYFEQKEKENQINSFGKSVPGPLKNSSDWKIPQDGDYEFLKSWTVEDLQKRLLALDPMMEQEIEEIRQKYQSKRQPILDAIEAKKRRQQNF
The nature of data set [19]: Half life in Sprague-Dawley rat liver microsomes at 2 uM in presence of NADPH measured up to 1 hr by HPLC analysis. The format is ADME, Microsome. In short, it runs like this: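 Compound at 2 μM incubated at 37 °C with liver microsomes (1 mg/mL), 3 mM MgCl2 and 0.1 M phosphate buffer pH 7.4; 5 min preincubation, then started with 3 mM NADPH. Aliquots (n = 3) at 0, 10, 20, 30, 45, 60 min quenched with ice-cold acetonitrile, centrifuged, supernatant by HPLC. t1/2 from linear-regression kinetic constant k.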

In data set [20] the target is Testis-specific serine/threonine-protein kinase 2 (Homo sapiens) (UniProt Q96PF2). The experiment in a line: Inhibition of recombinant full-length human TSSK2 at 1 uM using KKKVSRSGLYRSPSMPENLNRPR as substrate measured after 40 mins in presence of [gamma33P]ATP by scintillation counting method relative to control.
Chain of Testis-specific serine/threonine-protein kinase 2 (Homo sapiens) (Q96PF2 whole entry): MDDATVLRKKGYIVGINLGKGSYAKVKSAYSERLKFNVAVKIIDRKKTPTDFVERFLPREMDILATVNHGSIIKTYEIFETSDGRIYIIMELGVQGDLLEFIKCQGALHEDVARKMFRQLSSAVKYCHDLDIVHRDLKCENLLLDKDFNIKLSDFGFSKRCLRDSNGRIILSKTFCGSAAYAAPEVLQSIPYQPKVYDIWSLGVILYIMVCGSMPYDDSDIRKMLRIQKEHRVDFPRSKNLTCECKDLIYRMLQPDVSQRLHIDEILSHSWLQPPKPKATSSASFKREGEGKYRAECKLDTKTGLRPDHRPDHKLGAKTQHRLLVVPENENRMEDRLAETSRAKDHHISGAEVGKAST
The subject of data set [21] is Proto-oncogene tyrosine-protein kinase Src (Homo sapiens), P12931 [T341M]. The experiment in a line: Inhibition of recombinant full-length human Src T341M mutant at 1 uM using GGEEEEYFELVKKKK as substrate measured after 40 mins in presence of [gamma33P]ATP by scintillation counting method relative to control.
The species entered for data set [22] is Homo sapiens. The experiment in a line: Inhibition of recombinant human Plk4 S34T mutant (1 to 273 residues) at 1 uM using casein as substrate measured after 120 mins in presence of [gamma33P]ATP by scintillation counting method relative to control.

Take `CN(C)C(=O)c1cc2cnc(Nc3ccc(NC(=O)CCCCCCCN=C=S)cc3)nc2n1C1CCCC1`: the inhibition in data set [1] was -4%; in data set [5], -1%; in data set [7] it was 51%; in [8], 5%; in data set [9] it was 77%; in data set [10] it was 95%. For the same compound, the inhibition in data set [11] was 2%; in data set [13], 10%; in [14], 44%; in data set [15], 0%; in data set [16] it was 16%; in data set [17], 82%. The inhibition in data set [18] is 17%; in data set [20], -3%; in data set [21] it was 20%; in [22], 50%. For the same compound, the outcome in [2] was Active. For the same compound, the Activity in [3] is given as 11.2%; in [6], 0.669%. In addition, in data set [4], the viability at 0.25 µM turned out to be 77.9%. For the same compound, in data set [12], the outcome was inactive. In addition, the half-life at 2 µM in data set [19] was found to be 40.8 min.

Broadly, the inhibition is the drop in the measured response relative to a control, in per cent. One may read the half-life as how long it takes for the measured level to halve.
